Series [1] deals with HIV TAR RNA. Put plainly: Ethidium bromide displacement. The series is classed as binding, HIV-1. To be noted: read-out: IC50 (ethidium bromide displacement); 100 mM KCl, 10 mM SC, 0.5 mM EDTA, pH 6.8; HIV TAR RNA 50 nM/strand. The procedure, abridged:
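Ethidium bromide at 1.25 μM is excited at 545 nm, and emission is scanned from 560 to 607 nm before and after adding TAR RNA. Under these conditions, less than 20% of the ethidium bromide is bound. Fluorescence displacement titration with test compound follows in the same buffer.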

For series [2], the system named is HIV TAR RNA. Put plainly: UV thermal denaturation of HIV TAR RNA with ligand. It is filed as binding, HIV-1. To be noted: 100 mM KCl; for ΔTm (at rdr = 1): pH 6.8, TAR RNA 1 μM/strand; for Tm: ligand/HIV TAR RNA complex, rdr = 1, 10 mM SC, 0.5 mM EDTA, pH 6.8, TAR RNA 1 μM/strand.
The target of series [3] is HIV TAR RNA. Put plainly: Ethidium bromide displacement titration with Scatchard analysis. It is filed as binding, HIV-1. To be noted: 100 mM KCl, 10 mM SC, 0.5 mM EDTA, pH 6.8; TAR RNA 200 nM/strand; EtBr 5 μM. The procedure, abridged:
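Fluorescent intercalator displacement: test compound titrated into ethidium bromide (5 μM) plus HIV TAR RNA (200 nM/strand) in 10 mM SC, 0.5 mM EDTA, pH 6.8 with 100 mM KCl. Salt series run at 50, 100 and 150 mM KCl. Excitation 545 nm, emission 560–607 nm. Scatchard plot slope gives the association constant K. For the salt series, log K was plotted against log [KCl] and fitted linearly.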

Series [4] concerns MT-2 cells. The series is described as follows: Toxicity against MT-2 cells. It is filed as cell-based. The settings on record: concentration where no more than 5% cell death.
Series [5] relates to HIV. Put plainly: Protection from HIV-induced cytopathic effect. The settings on record: for Maximum protection from HIV cytopathic effects: neutral red dye. It is filed as cell-based. The procedure, abridged:
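MT-2 cells, a line highly susceptible to HIV and fully lysed by it, were used in triplicate wells. Finter's neutral red, a vital dye, served as read-out of inhibition of HIV-induced cytopathic effect, with water as control. Maximum percent protection was recorded together with the compound concentration at which it was reached.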

In series [6] the test system is tetraloop TAR RNA Mutant. Put plainly: FID titration with Scatchard analysis on mutant TAR. The settings on record: mutant tetraloop TAR 200 nM/strand; 100 mM KCl, pH 6.8; EtBr 5 μM. It is filed as binding, HIV-1. The procedure, abridged:
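Tetraloop TAR RNA–ethidium bromide complex in 100 mM KCl, 10 mM SC, 0.5 mM EDTA, pH 6.8, titrated with increasing test compound. The fall in fluorescence at 610 nm was followed. Normalized intensity was plotted against compound concentration, then transformed by Scatchard analysis to derive the binding constant.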

Series [7] has as its system HIVNL4-3. Put plainly: Reverse transcriptase release into culture supernatant of MT-2 cells. It is filed as cell-based, HIV. The procedure, abridged:
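MT-2 cells (500,000/well) were preincubated 1 h at 37 °C with test compound at a non-toxic concentration (≤5% cell death), then infected with H9-grown HIV NL4-3 (100,000 cpm RT activity per well, MOI <1). Virus control was infected cells plus water. Supernatants from days 2, 4 and 6 were PEG-precipitated and lysed. RT was measured as 3H-dTTP incorporation (poly rA-oligo dT, 1 h, 37 °C), as cpm/ml. Three separate experiments, each in triplicate.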

Series [8] has as its system TAR. The settings on record: aminoglycosides targeted towards TAR binding; cited from earlier work.
The target of series [9] is T1, Tat49-57 peptide, fluorescein/TAMRA FRET probe (HIV-1, UniProt P04608 49-57, not fully specified).
T1 chain: RKKRRQRRR
Put plainly: fluorescence intensity.

Here are results for five molecules from publication PMC3673543 (Biochemistry, 2012).

A word on the IC50: it is the midpoint of a concentration-inhibition curve. As usually defined, the Tm is the temperature at which the thermal transition is half complete. With `NC[C@@H]1O[C@H](O[C@H]2[C@@H](O)[C@H](O[C@@H]3[C@@H](O)[C@H](N)C[C@H](N)[C@H]3O[C@H]3O[C@H](CN)[C@@H](O)[C@H](O)[C@H]3N)O[C@@H]2Cn2cc(COCc3cn(C[C@H]4O[C@@H](O[C@@H]5[C@@H](O)[C@H](N)C[C@H](N)[C@H]5O[C@H]5O[C@H](CN)[C@@H](O)[C@H](O)[C@H]5N)[C@H](O)[C@@H]4O[C@H]4O[C@@H](CN)[C@@H](O)[C@H](O)[C@H]4N)nn3)nn2)[C@H](N)[C@@H](O)[C@@H]1O` [DPA51], the IC50 in series [1] amounted to 56 nM. In series [2], the “ΔTm (at rdr = 1)” value worked out at 10.2 °C and the midpoint of thermal melting (Tm) was found to be 79.1 °C. The “K (binding constant from Scatchard analysis of FID)” value in [3] came out at 1.17e+08 M⁻¹.
With `NC[C@@H]1O[C@H](O[C@H]2[C@@H](O)[C@H](O[C@@H]3[C@@H](O)[C@H](N)C[C@H](N)[C@H]3O[C@H]3O[C@H](CN)[C@@H](O)[C@H](O)[C@H]3N)O[C@@H]2Cn2cc(CCCCc3cn(C[C@H]4O[C@@H](O[C@@H]5[C@@H](O)[C@H](N)C[C@H](N)[C@H]5O[C@H]5O[C@H](CN)[C@@H](O)[C@H](O)[C@H]5N)[C@H](O)[C@@H]4O[C@H]4O[C@@H](CN)[C@@H](O)[C@H](O)[C@H]4N)nn3)nn2)[C@H](N)[C@@H](O)[C@@H]1O` [DPA54], the IC50 in series [1] turned out to be 81 nM. The “5% Toxicity (CT5)” value in [4] turned out to be 69 µM. In addition, the “concentration at which maximum protection was achieved” value in series [5] (MT-2 cells, HIV cytopathic effect) amounted to 17 µM. Further, in series [5] (MT-2 cells), the “Maximum protection from HIV cytopathic effects” value was determined as 31%. Besides, in series [2], the “ΔTm (at rdr = 1)” value came out at 8.2 °C and the Tm came out at 77.1 °C. Also, in [3], the “K (binding constant from Scatchard analysis of FID)” value is 2.61e+07 M⁻¹.
Regarding `NC[C@@H]1O[C@H](O[C@H]2[C@@H](O)[C@H](O[C@@H]3[C@@H](O)[C@H](N)C[C@H](N)[C@H]3O[C@H]3O[C@H](CN)[C@@H](O)[C@H](O)[C@H]3N)O[C@@H]2Cn2cc(-c3cccc(-c4cn(C[C@H]5O[C@@H](O[C@@H]6[C@@H](O)[C@H](N)C[C@H](N)[C@H]6O[C@H]6O[C@H](CN)[C@@H](O)[C@H](O)[C@H]6N)[C@H](O)[C@@H]5O[C@H]5O[C@@H](CN)[C@@H](O)[C@H](O)[C@H]5N)nn4)c3)nn2)[C@H](N)[C@@H](O)[C@@H]1O` [DPA65], the 50% inhibitory concentration (IC50) in series [1] came to 36 nM. Also, the “anti-HIV activity in the 96-well plate screening assay” value in [5] (HIV-induced cytopathic effect) was “inactive to weakly active”. For the same molecule, in series [6], the “Ka (Scatchard analysis of FID titration)” value was ~ 10^7 M^−1. Moreover, the “ΔTm (at rdr = 1)” value in series [2] was determined as 9.3 °C. Also, the midpoint of thermal melting (Tm) in series [2] is 78.2 °C. In addition, the “K (binding constant from Scatchard analysis of FID)” value in series [3] came to 1.39e+08 M⁻¹. Besides, the “protection / suppression of RT release” value in series [7] (day 2 post inoculation, vs virus control) is reported as 40-67%; in [7] (day 4, vs virus control), 68-73%; in [7] (day 6, vs virus control), 24-27%.
On to `NC[C@@H]1O[C@H](O[C@H]2[C@@H](O)[C@H](O[C@@H]3[C@@H](O)[C@H](N)C[C@H](N)[C@H]3O[C@H]3O[C@H](CN)[C@@H](O)[C@H](O)[C@H]3N)O[C@@H]2CO)[C@H](N)[C@@H](O)[C@@H]1O` [Neomycin, Neomycin B tri-sulfate, reference compound], for which, in series [8], the inhibitory effect entry is listed as “less than 1 μM”. Further, in series [1], the 50% inhibitory concentration (IC50) was 417 nM. In [5] (MT-2 cells), the “Maximum protection from HIV cytopathic effects” value amounted to 9%. In addition, in [2], the “ΔTm (at rdr = 1)” value is 0.2 °C and the Tm came out at 69.1 °C. Besides, in series [2] (listed as neomycin), the “ΔTm (at rdr = 1)” value is on record as “no thermal stabilization”.
For GGCAGAUCUGAGCCUGGGAGCUCUCUGCC (structured_RNA) [HIV-1 TAR RNA], the “apparent K (half saturation)” value in series [9] stood at 86 ± 9 nM.
